How the values were obtained:
[1] = test system: organic cation transporter, OCT2; settings: cited from earlier work
[2] = Exploratory PK-PD relationship, safety endpoints; format: in vivo, human; settings: AUC(0-τ), Cmax and Cτ; except serum creatinine and CRCL
Method in brief: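 This was an exploratory graphical analysis in phase 2b/3 treatment-naive patients. Individual predicted steady-state Cτ, Cmax and AUC(0-τ) came from the final population model, using actual doses and assuming no inter-occasion variability. They were plotted against change from baseline in serum creatinine, creatinine clearance, urine albumin:creatinine ratio, ALT and total bilirubin, both as maximal change over 48 weeks and as change at week 48.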

[3] = test system: viral strains harboring major integrase resistance mutations selected for by raltegravir and elvitegravir; settings: in vitro; mutations selected for by RAL and EVG; cited from earlier work
[4] = Population PK model; format: in vivo, human
[5] = Individual predicted steady-state PK parameters; format: in vivo, human; settings: for Tmax / AUC / Cmax: human, plasma, oral; for AUC: AUC(0-τ); for AUC / Cmax / Cτ: steady state
Method in brief: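 Individual parameters were empirical Bayes estimates from the final population model, using each subject's actual dose after repeat dosing. AUC(0-τ) was Dose/([CL/F_i]/F). Cmax, tmax and Cτ came from simulated steady-state concentration–time profiles using individual parameters, assuming no inter-occasion variability and zero residual variability. Summary statistics were computed.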

[6] = NONMEM point estimate, inter-individual variability
[7] = NONMEM point estimate, listed as DTG
[8] = 10 mg, ING111521, 10 mg once daily, geometric mean (95% CI)
[9] = 10 mg, SPRING-1, 10 mg once daily, geometric mean (95% CI)
[10] = 50 mg, ING111521, 50 mg once daily, geometric mean (95% CI)
[11] = 50 mg, SPRING-2, 50 mg once daily, geometric mean (95% CI)

SMILES: C[C@@H]1CCO[C@H]2Cn3cc(C(=O)NCc4ccc(F)cc4F)c(=O)c(O)c3C(=O)N12 [dolutegravir, Dolutegravir]
- Inhibition of OCT2 [1]: known to inhibit
- Relationship between DTG exposure and the safety endpoints [2]: No relationship
- Activity against viral strains harboring major integrase resistance mutations [3]: retains activity
- ALAG (absorption lag-time) ([4]; NONMEM point estimate): 0.263 h
- ka (absorption rate constant) ([4]; NONMEM point estimate): 2.24 h^–1
- F ∼ 10 mg ([4]; NONMEM point estimate, factor on F for 10 mg dose): 1.24
- F ∼ GENDER ([4]; NONMEM point estimate, factor on F for females): 1.21
- ω^2V (variance of random effect of V/F) [4, 6]: 0.0188
- ω^2ka (variance of random effect of ka) [4, 6]: 0.224
- ALAG (absorption lag-time) [4, 7]: 0.263 (0.0942, 0.432) h
- ka (absorption rate constant) [4, 7]: 2.24 (1.56, 2.92) h^–1
- V/F ∼ WT ([4]; NONMEM point estimate, power coefficient (WT/70)): 0.768
- σ^2prop (proportional residual error) ([4]; NONMEM point estimate, residual variability): 0.0704
- CL/F range over age in analysis population ([4]; age 18–68 years): 0.772–0.998 l h^–1
- ALAG ([4]; bootstrap median, 1000 runs): 0.262 h
- CL/F ([4]; bootstrap median, 1000 runs): 0.901 l h^–1
- F ∼ 10 mg ([4]; bootstrap median, 1000 runs): 1.24
- F ∼ GENDER ([4]; bootstrap median, 1000 runs): 1.21
- V/F ([4]; bootstrap median, 1000 runs): 17.4 L
- V/F ∼ WT ([4]; bootstrap median, 1000 runs): 0.774
- ka ([4]; bootstrap median, 1000 runs): 2.21 h^–1
- σ^2prop ([4]; bootstrap median, 1000 runs): 0.0698
- ω^2CL ([4]; bootstrap median, 1000 runs): 0.0539
- ω^2V ([4]; bootstrap median, 1000 runs): 0.0182
- ω^2ka ([4]; bootstrap median, 1000 runs): 0.217
- Increase in CL/F for study ING111521 ([4]; compared with SPRING-1 and SPRING-2): 35%
- Oral bioavailability (F) higher in female subjects ([4]; compared with males, mean): 21%
- Vd/F ([4]; human, plasma, oral): 17.4 L
- Apparent clearance higher in current smokers ([4]; vs non-current smokers, mean): 16%
- CL/F range over weights in analysis population ([4]; weight 39–135 kg): 0.697–1.20 l h^–1
- V/F range over weights in analysis population ([4]; weight 39–135 kg): 11.1 to 28.8 L
- Tmax [5]: ~2 h
- Tmax ([5]; 10 mg): 1.66 h
- AUC [5, 8]: 9330 ng·h/mL
- AUC [5, 9]: 14300 ng·h/mL
- Cmax [5, 8]: 691 ng/mL
- Cmax [5, 9]: 957 ng/mL
- Tmax ([5]; 50 mg): 1.94 h
- AUC [5, 10]: 41300 ng·h/mL
- AUC ([5]; 50 mg, SPRING-1, 50 mg once daily, geometric mean (95% CI)): 53800 ng·h/mL
- AUC [5, 11]: 53600 ng·h/mL
- Cmax [5, 10]: 2940 ng/mL
- Cmax [5, 11]: 3690 ng/mL
- Cτ ([5]; 50 mg once daily, three studies pooled (n = 449), geometric mean): 1.11 µg ml^–1
- Cτ ([5]; ING111521, 10 mg once daily, geometric mean (95% CI)): 0.168 (0.136, 0.208) µg ml^–1
- Cτ ([5]; ING111521, 50 mg once daily, geometric mean (95% CI)): 0.785 (0.689, 0.895) µg ml^–1
- Cτ ([5]; SPRING-1, 10 mg once daily, geometric mean (95% CI)): 0.311 (0.281, 0.345) µg ml^–1
- Cτ ([5]; SPRING-1, 25 mg once daily, geometric mean (95% CI)): 0.530 (0.462, 0.609) µg ml^–1
- Cτ ([5]; SPRING-1, 50 mg once daily, geometric mean (95% CI)): 1.17 (1.04, 1.33) µg ml^–1
- Cτ ([5]; SPRING-2, 50 mg once daily, geometric mean (95% CI)): 1.10 (1.05, 1.15) µg ml^–1

— PMC4574835 (British Journal of Clinical Pharmacology, 2015)
